{
  "source": "ChEMBL document CHEMBL1250490",
  "about": "“Synthesis, characterization, antiamoebic activity and cytotoxicity of novel series of pyrazoline derivatives bearing quinoline tail” (Eur J Med Chem, 2010)",
  "system": "MCF7",
  "test": "Cytotoxicity against human MCF7 cells after 48 hrs by MTT assay",
  "assay_type": "cell-based",
  "details": "MCF7, 48 h",
  "outline": "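MCF-7 cells were kept as monolayers in DMEM with 10% fetal calf serum and penicillin. They were plated at 1.2×10⁴ cells/well and grown 48 h before dosing. Compounds were dissolved as 20% DMSO stocks and diluted in complete medium. After 48 h exposure, MTT was added for 4 h at 37 °C and dissolved in DMSO. Absorbance was read at 570 nm (reference 655 nm); viability is relative to untreated cells. Triplicate, repeated thrice.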",
  "note": "pIC50: −log10 of the molar value.",
  "data": [
    {"smiles": "Cc1ncc([N+](=O)[O-])n1CCO", "note": "[METRONIDAZOLE]", "values": [
      {"measurement": "pIC50", "value": "< 4.00"}
    ]}
  ]
}
